The source of these data is ChEMBL document CHEMBL1154385, “(4-Piperidinyl)-piperazine: a new platform for acetyl-CoA carboxylase inhibitors” (Bioorg Med Chem Lett, 2009).

Data set [1] can be described thus: Metabolic stability in human liver microsome assessed as drug remaining at 5 uM after 15 mins. The class given is ADME. The settings on record: liver microsomes, read-out: Activity. The essentials: (§1)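 Compound at 5 µM incubated at 37 °C for 15 min with 1 mg/mL human or rat liver microsomes. Cofactors: 1.5 mM glucose-6-phosphate, 0.16 mM NADP, 1 U/mL glucose-6-phosphate dehydrogenase. Medium: 250 mM phosphate buffer, 2.4 mM MgCl₂, 69 mM KCl. Compound measured by LC–MS/MS at 0 and 15 min; % remaining reported.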
On the technique in general: Liver microsomes are vesicles of endoplasmic reticulum, rich in cytochrome P450 enzymes.

In data set [2] the target is Acetyl-CoA carboxylase 1 (Homo sapiens, UniProt Q13085). Kind of data set: Inhibition of human recombinant ACC1. The essentials:
(§2)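 Recombinant human ACC1 and ACC2 enzymes; activity read as inhibition of malonyl-CoA synthesis.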

For data set [3], the target named is Acetyl-CoA carboxylase 2 (Homo sapiens, UniProt O00763). Kind of data set: Inhibition of human recombinant ACC2. The essentials:
as §2

Data set [4] concerns the target Acetyl-CoA carboxylase (Homo sapiens, UniProt Q13085+O00763). Briefly: Inhibition of partially purified human liver ACC1/2.
Data set [5] deals with HepG2. Briefly: Inhibition of fatty acid synthesis in human HepG2 cells after 48 hrs. The class given is functional, cell-based. The settings on record: for IC50: Homo sapiens, HepG2, 48 h. The essentials:
(§3)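 HepG2 cells. Fatty acid synthesis read as decreased [¹⁴C] acetate incorporation into cellular lipids, reported as IC₅₀. Fatty acid oxidation read as T₂O generated in the culture medium, reported as EC₅₀.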

In data set [6] the test system is HepG2. Kind of data set: Induction of fatty acid oxidation in human HepG2 cells after 48 hrs. The class given is functional, cell-based. The essentials: as §3
The nature of data set [7]: Cmax in Sprague-Dawley rat at 10 mg/kg, po. The class given is ADME, organism-based. The arrangement: dose 10 mg/kg, route oral. Particulars: in vivo. The essentials: (§4)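 Male Sprague-Dawley rats given a single oral dose of 10 mg/kg; plasma exposure parameters taken from the plasma profile.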
Data set [8] is described as follows: AUC in Sprague-Dawley rat at 10 mg/kg, po. The class given is ADME, organism-based. Also on record: dose 10 mg/kg, route oral. Particulars: plasma. The procedure, abridged: as §4
A short description of data set [9]: Tmax in Sprague-Dawley rat at 10 mg/kg, po. The arrangement: dose 10 mg/kg, route oral. Particulars: in vivo. The class given is ADME, organism-based. The essentials: as §4
Data set [10] in a line: Metabolic stability in rat liver microsome assessed as drug remaining at 5 uM after 15 mins. The class given is ADME. The settings on record: liver microsomes, read-out: Activity. The procedure, abridged:
as §1

Structures are written as SMILES.

Sequence of Acetyl-CoA carboxylase 2 (O00763 whole entry): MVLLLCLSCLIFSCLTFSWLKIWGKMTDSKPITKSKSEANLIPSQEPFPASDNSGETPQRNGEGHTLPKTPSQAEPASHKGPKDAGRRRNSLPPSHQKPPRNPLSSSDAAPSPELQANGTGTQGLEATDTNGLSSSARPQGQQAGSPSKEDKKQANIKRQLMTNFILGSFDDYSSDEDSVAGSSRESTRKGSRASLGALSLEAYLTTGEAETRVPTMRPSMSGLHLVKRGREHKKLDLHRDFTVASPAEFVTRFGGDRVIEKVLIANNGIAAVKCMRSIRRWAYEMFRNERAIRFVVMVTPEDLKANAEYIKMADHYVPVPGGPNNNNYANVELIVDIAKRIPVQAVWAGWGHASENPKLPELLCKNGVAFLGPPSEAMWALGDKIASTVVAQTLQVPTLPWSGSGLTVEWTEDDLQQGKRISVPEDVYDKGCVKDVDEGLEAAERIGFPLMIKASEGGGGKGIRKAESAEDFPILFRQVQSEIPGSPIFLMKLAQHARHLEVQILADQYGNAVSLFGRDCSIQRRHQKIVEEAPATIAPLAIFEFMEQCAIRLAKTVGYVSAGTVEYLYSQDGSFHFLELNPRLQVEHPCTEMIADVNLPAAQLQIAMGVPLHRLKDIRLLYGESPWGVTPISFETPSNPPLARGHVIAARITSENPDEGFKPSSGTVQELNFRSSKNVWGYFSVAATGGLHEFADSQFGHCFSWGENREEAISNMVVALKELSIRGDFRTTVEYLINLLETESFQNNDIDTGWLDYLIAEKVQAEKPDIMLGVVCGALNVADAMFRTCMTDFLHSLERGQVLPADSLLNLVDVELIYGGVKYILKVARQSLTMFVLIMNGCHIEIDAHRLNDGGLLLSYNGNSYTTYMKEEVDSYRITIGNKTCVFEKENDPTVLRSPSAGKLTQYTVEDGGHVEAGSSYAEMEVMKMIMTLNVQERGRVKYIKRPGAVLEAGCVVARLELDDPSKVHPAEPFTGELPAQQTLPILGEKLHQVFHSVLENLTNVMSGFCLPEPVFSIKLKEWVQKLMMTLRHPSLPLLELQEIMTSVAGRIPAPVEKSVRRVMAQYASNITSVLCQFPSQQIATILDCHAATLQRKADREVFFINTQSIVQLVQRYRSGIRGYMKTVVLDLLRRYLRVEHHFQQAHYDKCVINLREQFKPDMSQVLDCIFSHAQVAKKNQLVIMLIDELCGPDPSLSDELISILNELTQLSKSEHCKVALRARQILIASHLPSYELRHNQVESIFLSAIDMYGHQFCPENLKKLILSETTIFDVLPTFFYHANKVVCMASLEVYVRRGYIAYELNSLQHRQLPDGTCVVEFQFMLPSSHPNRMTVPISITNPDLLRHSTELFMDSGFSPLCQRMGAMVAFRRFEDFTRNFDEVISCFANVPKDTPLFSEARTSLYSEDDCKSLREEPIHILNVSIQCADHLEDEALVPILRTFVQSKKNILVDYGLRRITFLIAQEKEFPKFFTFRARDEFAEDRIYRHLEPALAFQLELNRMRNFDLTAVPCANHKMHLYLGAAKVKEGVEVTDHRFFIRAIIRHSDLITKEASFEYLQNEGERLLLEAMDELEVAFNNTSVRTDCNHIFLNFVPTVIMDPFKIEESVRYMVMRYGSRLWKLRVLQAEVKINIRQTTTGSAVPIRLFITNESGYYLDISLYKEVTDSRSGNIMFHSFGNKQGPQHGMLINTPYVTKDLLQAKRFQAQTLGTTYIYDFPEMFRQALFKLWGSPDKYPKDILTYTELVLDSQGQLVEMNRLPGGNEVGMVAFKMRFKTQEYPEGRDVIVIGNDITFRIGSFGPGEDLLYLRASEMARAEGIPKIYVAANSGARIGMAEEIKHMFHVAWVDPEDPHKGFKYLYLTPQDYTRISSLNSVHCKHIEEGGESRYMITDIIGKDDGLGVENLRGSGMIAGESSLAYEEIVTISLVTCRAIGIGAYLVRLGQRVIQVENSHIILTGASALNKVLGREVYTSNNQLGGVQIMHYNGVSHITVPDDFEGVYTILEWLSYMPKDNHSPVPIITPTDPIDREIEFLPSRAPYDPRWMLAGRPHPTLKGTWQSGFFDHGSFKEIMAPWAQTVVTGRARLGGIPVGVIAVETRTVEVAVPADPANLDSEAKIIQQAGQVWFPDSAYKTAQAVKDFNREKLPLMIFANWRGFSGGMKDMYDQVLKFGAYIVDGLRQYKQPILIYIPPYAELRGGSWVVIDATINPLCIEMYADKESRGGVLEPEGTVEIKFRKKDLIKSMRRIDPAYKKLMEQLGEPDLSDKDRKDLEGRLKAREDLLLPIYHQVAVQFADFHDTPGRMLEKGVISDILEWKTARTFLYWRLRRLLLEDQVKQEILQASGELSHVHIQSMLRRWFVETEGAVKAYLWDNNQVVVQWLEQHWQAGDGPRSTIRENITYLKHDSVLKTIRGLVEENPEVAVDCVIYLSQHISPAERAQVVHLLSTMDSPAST

Regarding `O=C(c1c2ccccc2cc2ccccc12)N1CCC(N2CCC[C@@H](C(=O)N3CCOCC3)C2)CC1`, the remaining at 0.25 h, 5 µM in data set [1] came to 52%. Also, the IC50 (as a rule, the point on the concentration scale where inhibition reaches its midpoint) was 456 nM in data set [2], 194 nM in [3], 116 nM in data set [4] and 840 nM in data set [5].

For `COC(=O)N1CCC(C(=O)N2CCC(N3CCN(C(=O)c4cc(-c5ccccc5)nc(-c5ccccc5)c4)CC3)CC2)CC1`, the IC50 in data set [4] is reported as 102 nM.

Regarding `CC(=O)N1CCC(C(=O)N2CCC(N3CCN(C(=O)c4cc(-c5ccc(CO)cc5)nc(-c5ccc(CO)cc5)c4)CC3)CC2)CC1`, the Activity in data set [6] worked out at 120%. Further, the IC50 in data set [4] is 32 nM.

For the molecule `O=C(c1ccco1)N1CCC(N2CCN(C(=O)c3c4ccccc4cc4ccccc34)CC2)CC1`, the IC50 in data set [4] was 161 nM.

In turn, `O=C(c1ccccc1)N1CCC(N2CCN(C(=O)c3cc(-c4ccccc4)nc(-c4ccccc4)c3)CC2)CC1` showed an IC50 in data set [4] of 693 nM.

Molecule `CS(=O)(=O)N1CCC(C(=O)N2CCC(N3CCN(C(=O)c4cc(-c5ccccc5)nc(-c5ccccc5)c4)CC3)CC2)CC1` yielded an IC50 in data set [4] of 248 nM.

In turn, `CN(C)C(=O)N1CCC(C(=O)N2CCC(N3CCN(C(=O)c4cc(-c5ccccc5)nc(-c5ccccc5)c4)CC3)CC2)CC1` returned a half-maximal inhibitory concentration (IC50) in data set [4] of 169 nM.

In [4], `CC(C)OC(=O)N1CCC(C(=O)N2CCC(N3CCN(C(=O)c4cc(-c5ccccc5)nc(-c5ccccc5)c4)CC3)CC2)CC1` yielded an IC50 of 411 nM.

As for `O=C(c1cc(-c2ccccc2)nc(-c2ccccc2)c1)N1CCN(C2CCN(C(=O)C3CCCCC3)CC2)CC1`, the IC50 in data set [4] amounted to 244 nM.

In turn, `O=C(c1c2ccccc2cc2ccccc12)N1CCN(C2CCN(C(=O)C3CCCC3)CC2)CC1` gave an IC50 in data set [4] of 95 nM.

For the molecule `O=C(c1cc(-c2ccccc2)nc(-c2ccccc2)c1)N1CCN(C2CCN(C(=O)N3CCOCC3)CC2)CC1`, in data set [4], the IC50 is recorded as 869 nM.

Molecule `COCC(=O)N1CCC(C(=O)N2CCC(N3CCN(C(=O)c4cc(-c5ccccc5)nc(-c5ccccc5)c4)CC3)CC2)CC1` yielded an IC50 in data set [4] of 169 nM.

For the molecule `Cc1cc(C(=O)N2CCC(N3CCN(C(=O)c4cc(-c5ccccc5)nc(-c5ccccc5)c4)CC3)CC2)c(C)o1`, the IC50 in data set [4] was found to be 157 nM.

The molecule `CC(=O)N1CCC(C(=O)N2CCC(N3CCN(C(=O)c4cc(-c5cccc(F)c5)nc(-c5cccc(F)c5)c4)CC3)CC2)CC1` yielded an IC50 in data set [4] of 131 nM.

On to `O=C(Cc1ccccc1)N1CCC(N2CCN(C(=O)c3c4ccccc4cc4ccccc34)CC2)CC1`, for which the IC50 in [4] is reported as 2112 nM.

In data set [4], `O=C(c1cc(-c2ccccc2)nc(-c2ccccc2)c1)N1CCN(C2CCN(C(=O)N3CCCCC3)CC2)CC1` yielded an IC50 of 434 nM.

The molecule `CC(=O)N1CCC(C(=O)N2CCC(N3CCN(C(=O)c4cc(-c5ccc(O)cc5)nc(-c5ccc(O)cc5)c4)CC3)CC2)CC1` came in with an Activity in [6] of 123%. The molecule also showed an IC50 in data set [4] of 52 nM. The “inhibition (INH)” value in [5] was 29%.

As for `CC(=O)N1CCC(C(=O)N2CCC(N3CCN(C(=O)c4cc(-c5ccc(C)cc5)nc(-c5ccc(C)cc5)c4)CC3)CC2)CC1`, the figures for the remaining at 0.25 h, 5 µM in data set [1] and in data set [10] were 87% and 96%, respectively. In addition, the IC50 in data set [2] amounted to 101 nM; in data set [3], 23 nM; in data set [4], 76 nM; in [5], 340 nM. In addition, in [7], the Cmax (commonly the highest concentration seen after dosing) worked out at 107 ng/mL. Further, in [6], the Activity stood at 176%. In data set [6] (Homo sapiens, HepG2, 48 h), the EC50 (commonly the concentration that produces a half-maximal response) stood at 580 nM. Besides, the AUC – broadly, concentration integrated over time – in data set [8] is 1000 ng·h/mL. Also, the Tmax (usually the time at which the peak concentration occurs) in data set [9] is 4 h. Besides, in [5], the “inhibition (INH)” value is listed as 77%.

For the molecule `CC(=O)N1CCC(C(=O)N2CCC(N3CCN(C(=O)c4cc(-c5ccccc5)nc(-c5ccc(F)cc5)c4)CC3)CC2)CC1`, the IC50 in data set [4] stood at 184 nM.

The molecule `O=C(c1c2ccccc2cc2ccccc12)N1CCN(C2CCN(C(=O)N3CCOCC3)CC2)CC1` gave an IC50 in data set [4] of 239 nM.

In data set [4], `CO[C@H]1CC[C@H](C(=O)N2CCC(N3CCN(C(=O)c4cc(-c5ccccc5)nc(-c5ccccc5)c4)CC3)CC2)CC1` showed an IC50 of 155 nM.

In the case of `O=C(c1ccccc1)N1CCC(C(=O)N2CCC(N3CCN(C(=O)c4cc(-c5ccccc5)nc(-c5ccccc5)c4)CC3)CC2)CC1`, the IC50 in [4] is recorded as 290 nM.

Molecule `O=C(c1c2ccccc2cc2ccccc12)N1CCN(C2CCN(C(=O)C3CCCCC3)CC2)CC1` yielded an IC50 in data set [4] of 91 nM.

`CC(=O)N1CCC(C(=O)N2CCC(N3CCN(C(=O)c4cc(-c5ccccc5)nc(-c5ccccc5)c4)CC3)CC2)CC1` showed an Activity in data set [6] of 148%. This molecule also gave an IC50 in data set [4] of 126 nM. In addition, the “inhibition (INH)” value in [5] came to 72%.

With `CC(=O)N1CCC(C(=O)N2CCC(N3CCN(C(=O)c4cc(-c5cccc(C(N)=O)c5)nc(-c5cccc(C(N)=O)c5)c4)CC3)CC2)CC1`, the Activity in data set [6] stood at 94%. The molecule further displayed an IC50 in [4] of 73 nM.

On to `CNC(=O)N1CCC(C(=O)N2CCC(N3CCN(C(=O)c4cc(-c5ccccc5)nc(-c5ccccc5)c4)CC3)CC2)CC1`, for which the IC50 in data set [4] is 95 nM.

As for `Cc1cc(C(=O)N2CCC(N3CCN(C(=O)c4c5ccccc5cc5ccccc45)CC3)CC2)c(C)o1`, the IC50 in data set [4] is on record as 60 nM.

Molecule `O=C(CO)N1CCC(C(=O)N2CCC(N3CCN(C(=O)c4cc(-c5ccccc5)nc(-c5ccccc5)c4)CC3)CC2)CC1` displayed an IC50 in [4] of 102 nM.

For `O=C(c1c2ccccc2cc2ccccc12)N1CCN(C2CCN(C(=O)N3CCCCC3)CC2)CC1`, in data set [4], the IC50 amounted to 121 nM.

`O=C(c1ccccc1)N1CCC(N2CCN(C(=O)c3c4ccccc4cc4ccccc34)CC2)CC1` displayed an IC50 in data set [4] of 66 nM.

For the molecule `CCC(=O)N1CCC(C(=O)N2CCC(N3CCN(C(=O)c4cc(-c5ccccc5)nc(-c5ccccc5)c4)CC3)CC2)CC1`, in data set [4], the IC50 turned out to be 115 nM.

`CC(=O)N1CCC(C(=O)N2CCC(N3CCN(C(=O)c4cc(-c5ccc(C(N)=O)cc5)nc(-c5ccc(C(N)=O)cc5)c4)CC3)CC2)CC1` displayed an Activity in data set [6] of 135%. In [4], this molecule came in with an IC50 of 67 nM.

Consider `COc1ccc(-c2cc(C(=O)N3CCN(C4CCN(C(=O)C5CCN(C(C)=O)CC5)CC4)CC3)cc(-c3ccc(OC)cc3)n2)cc1`, for which the Activity in data set [6] was found to be 167%. In data set [4], this molecule registered a half-inhibitory concentration (IC50) of 68 nM. Also, the “inhibition (INH)” value in [5] is listed as 77%.

Molecule `NC(=O)N1CCC(C(=O)N2CCC(N3CCN(C(=O)c4cc(-c5ccccc5)nc(-c5ccccc5)c4)CC3)CC2)CC1` returned an IC50 in [4] of 151 nM.
